From ChEMBL document CHEMBL3421580, “Discovery of autophagy inhibitors with antiproliferative activity in lung and pancreatic cancer cells” (ACS Med Chem Lett, 2015)
The source made the active and inactive calls. No cut-off for these calls is given here.

Tests used:
[1] = Antiproliferative activity against human H460 cells after 72 hrs by SRB method; type: functional, cell-based; settings: NCI-H460, 72 h
How it was run: (§1)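 SRB growth assay: cells exposed to compounds over a 100-fold concentration range for 72 h, then cell number quantified. IC50 calculated from the curves. Means of at least 3 experiments, each run in triplicate.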

[2] = Antiproliferative activity against human HCC827 cells after 72 hrs by SRB method; type: functional, cell-based; settings: HCC827, 72 h; how it was run: as §1
[3] = Antiproliferative activity against human BxPC3 cells after 72 hrs by SRB method; type: functional, cell-based; settings: BXPC-3, 72 h; how it was run: as §1
[4] = Ratio of hydroxychloroquine IC50 to compound IC50 for human H460 cells; type: functional
[5] = Ratio of hydroxychloroquine IC50 to compound IC50 for human HCC827 cells; type: functional
BXPC-3 = assay: Ratio of hydroxychloroquine IC50 to compound IC50 for human BxPC3 cells; type: functional
MDA-MB-231 = assay: Cytotoxicity against human MDA-MB-231 cells after 72 hrs by MTT assay; type: functional, cell-based; settings: MDA-MB-231, 72 h, pooled result: one value given for 7 cell lines, strains, targets or settings
NCI-H460 [6] = assay: Induction of apoptosis in human H460 cells at 25 to 75 uM after 24 hrs by annexin-V staining-based flow cytometry; type: functional, cell-based
How it was run: (§2)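 Apoptosis in treated H460 cells was detected by binding of APC-conjugated annexin V to surface phosphatidylserine, measured by flow cytometry. Means ± SD of 3 experiments; p < 0.05 taken as significant.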

[7] = Cytotoxicity against human 1205 Lu cells after 72 hrs by MTT assay; type: functional, cell-based
[8] = Cytotoxicity against human C8161 cells after 72 hrs by MTT assay; type: functional, cell-based; settings: C8161, 72 h
[9] = Cytotoxicity against human LN229 cells after 72 hrs by MTT assay; type: functional, cell-based; settings: LN-229, 72 h
HT-29 = assay: Cytotoxicity against human HT-29 cells after 72 hrs by MTT assay; type: functional, cell-based; settings: HT-29, 72 h
[10] = Inhibition of colony formation in human H460 cells at 6.5 to 100 uM treated for 24 hrs followed by incubation in drug free medium for 10 days by crystal violet staining-based assay relative to hydroxychloroquine; type: functional, NCI-H460
How it was run: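 H460 cells exposed to drug for 24 h, after which medium was replaced with drug-free medium. Colonies grew for another 10 days and were stained with crystal violet.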

NCI-H460 [11] = assay: Induction of apoptosis in human H460 cells after 24 hrs by annexin-V staining-based flow cytometry; type: functional, cell-based; how it was run: as §2
NCI-H3122 = assay: Inhibition of autophagy in human NCI-H3122 cells assessed as increase in punctate LC3 expression at 25 to 50 uM after 6 hrs by fluorescence microscopic analysis; type: functional, cell-based
How it was run: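 NCI-H3122 NSCLC cells transfected with a mCherry-EGFP-LC3B tandem reporter, then treated 6 h. Cells fixed and green, red and yellow fluorescent puncta examined by fluorescence microscopy.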

NCI-H460 [12] = assay: Inhibition of autophagy in human H460 cells assessed as increase in punctate LC3 level after 24 hrs by immunoblot analysis; type: functional, cell-based
How it was run: (§3)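 H460 cells treated 24 h across a concentration series, or with 10 μM compound for varying times, or at 10 μM for 24 h. Cell extracts immunoblotted with anti-LC3 to separate LC3-I from autophagosome-bound LC3-II. Actin probed as loading control.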

NCI-H460 [13] = assay: Inhibition of autophagy in human H460 cells assessed as increase in punctate LC3 level at 10 uM by immunoblot analysis; type: functional, cell-based; settings: TDE = time-dependent effect; how it was run: as §3
NCI-H460 [14] = assay: Inhibition of autophagy in human H460 cells assessed as increase in p62 level after 24 hrs by immunoblot analysis; type: functional, cell-based
How it was run: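 H460 cells exposed 24 h to a concentration series. Extracts immunoblotted for p62, with actin as loading control.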

NCI-H460 [15] = assay: Inhibition of autophagy in human H460 cells assessed as increase in LC3-2 level at 10 uM after 24 hrs by immunoblot analysis
Homo sapiens = species: Homo sapiens; assay: Cmax in human at 1200 mg; type: ADME, organism-based; design: dose 1200 mg; settings: in vivo

SMILES	IC50 [1] [µM]	IC50 [2] [µM]	IC50 [3] [µM]	Ratio IC50 [4]	Ratio IC50 [5]	Ratio IC50 (BXPC-3)	also measured
CN(CCNCc1cn(CCc2c[nH]c3ccccc23)nn1)CCNc1ccnc2cc(Cl)ccc12	12	8.5	7.6	6	6	6	–
CN(CCNCc1cn(CCCO)nn1)CCNc1ccnc2cc(Cl)ccc12	> 200	> 200	–	–	–	–	–
Clc1ccc2c(-n3cc(CNCc4cn(-c5ccnc6cc(Cl)ccc56)nn4)nn3)ccnc2c1	70	72	78	–	–	–	–
CN(CCNCc1cn(CCC(=O)Nc2ccccn2)nn1)CCNc1ccnc2cc(Cl)ccc12	> 200	> 200	–	–	–	–	–
CN(CCNCc1cn(Cc2nc3ccccc3[nH]2)nn1)CCNc1ccnc2cc(Cl)ccc12	120	164	–	–	–	–	–
CN(CCNCc1cn(-c2ccccc2)nn1)CCNc1ccnc2cc(Cl)ccc12	25	26	10	2.9	2.9	2.9	–
Clc1ccc2c(NCCNCc3cn(-c4ccnc5cc(Cl)ccc45)nn3)ccnc2c1	21	16	14	3.2	3.2	3.2	–
CN(CCNCc1cn(-c2ccc(F)cc2)nn1)CCNc1ccnc2cc(Cl)ccc12	34	19	12	2.8	2.8	2.8	–
CN(CCNCc1cn(C(C)(C)C)nn1)CCNc1ccnc2cc(Cl)ccc12	79	56	39	–	–	–	–
CN(CCNCc1cn(-c2cccc(Cl)c2)nn1)CCNc1ccnc2cc(Cl)ccc12	17	9.4	12	4.7	4.7	4.7	–
CN(CCNCc1cn(-c2ccnc3cc(Cl)ccc23)nn1)CCNc1ccnc2cc(Cl)ccc12	16	18	8.8	3.9	3.9	3.9	–
CN(CCNCc1cn(CCCn2nn[nH]c2=O)nn1)CCNc1ccnc2cc(Cl)ccc12	> 200	> 200	–	–	–	–	–
CN(CCNCc1cn(CC(=O)Nc2cccc3ccc(O)cc23)nn1)CCNc1ccnc2cc(Cl)ccc12	67	86	–	–	–	–	–
CN(CCNCc1cn(-c2ccccc2Cl)nn1)CCNc1ccnc2cc(Cl)ccc12	20	12	11	4	4	4	–
CCN(CC)CCNc1ccc(C)c2sc3ccccc3c(=O)c12 [LUCANTHONE]	–	–	–	–	–	–	IC50 (MDA-MB-231): 5.7 µM
CCN(CC)CCCC(C)Nc1ccnc2cc(Cl)ccc12 (stereo not given) [CHLOROQUINE]	52	76	25	1.2	1.2	1.2	Activity (NCI-H460 [6]): Active; IC50 [7]: 3.6 µM; IC50 [8]: 3.6 µM; IC50 [9]: 3.6 µM; IC50 (HT-29): 3.6 µM
CN(CCNCc1cn(Cc2ccc(Br)cc2)nn1)CCNc1ccnc2cc(Cl)ccc12	12	9.3	8.7	5.7	5.7	5.7	–
CN(CCNc1ccnc2cc(Cl)ccc12)Cc1cn(-c2ccnc3cc(Cl)ccc23)nn1	29	18	16	2.7	2.7	2.7	–
CN(CCNCc1cn(CC(=O)O)nn1)CCNc1ccnc2cc(Cl)ccc12	> 200	> 200	–	–	–	–	–
CN(CCNCc1cn(Cc2ccccc2)nn1)CCNc1ccnc2cc(Cl)ccc12	32	16	9.7	3.1	3.1	3.1	–
CN(CCNCc1cn(-c2ccc(Br)cc2)nn1)CCNc1ccnc2cc(Cl)ccc12	15	11	7.9	5	5	5	–
CN(CCNCc1cn(Cc2nc3cc(Cl)ccc3[nH]2)nn1)CCNc1ccnc2cc(Cl)ccc12	59	65	44	–	–	–	–
CN(CCNCc1cn(Cc2ccc(Cl)cc2)nn1)CCNc1ccnc2cc(Cl)ccc12	11	7.6	5.8	7	7	7	Ratio [10]: >10; Activity (NCI-H460 [11]): Dose-dependent effect; Activity (NCI-H460 [6]): Active; inhibition (NCI-H3122): Active; inhibition (NCI-H460 [12]): Dose-dependent effect; inhibition (NCI-H460 [13]): tde; inhibition (NCI-H460 [14]): Dose-dependent effect; inhibition (NCI-H460 [15]): Active
CN(CCNCc1cn(-c2ccc(Cl)cc2)nn1)CCNc1ccnc2cc(Cl)ccc12	14	9.5	9.1	5.2	5.2	5.2	–
CN(CCNCc1cn(CCn2c(=O)[nH]c3ccccc3c2=O)nn1)CCNc1ccnc2cc(Cl)ccc12	147	> 200	–	–	–	–	–
C#CCNCCN(C)CCNc1ccnc2cc(Cl)ccc12	69	105	–	–	–	–	–
CCN(CCO)CCCC(C)Nc1ccnc2cc(Cl)ccc12 (stereo not given) [HYDROXYCHLOROQUINE]	74	65	33	–	–	–	Cmax (Homo sapiens): 7 µM; Activity (NCI-H460 [6]): Active; inhibition (NCI-H3122): Active; inhibition (NCI-H460 [12]): Dose-dependent effect; inhibition (NCI-H460 [13]): tde; inhibition (NCI-H460 [14]): Dose-dependent effect; inhibition (NCI-H460 [15]): Active
CN(CCNCc1cn(CCc2ccccc2)nn1)CCNc1ccnc2cc(Cl)ccc12	24	15	13	3.2	3.2	3.2	–
CN(CCNCc1cn(-c2nc3ccccc3[nH]2)nn1)CCNc1ccnc2cc(Cl)ccc12	33	32	16	2.1	2.1	2.1	–
